Reference: ChEMBL document CHEMBL1687913, “Structure-activity relationship, conformational and biological studies of temporin L analogues” (J Med Chem, 2011)
In brackets after ≈: the same amount, converted by molar mass. Where a SMILES comes first, the peptide text is derived from it.

Key:
[1] = system: Acinetobacter baumannii; assay: Antibacterial activity against Acinetobacter baumannii ATCC 19606 after 18 to 20 hrs by microbroth dilution method; type: functional
Outline: (§1)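 CLSI microbroth dilution, adapted. Mid-log bacteria, 2 × 10^6 CFU/mL in Mueller-Hinton broth, mixed 1:1 with MH broth holding peptide in serial 2-fold dilutions in 20% ethanol (0.75-48 μM). Incubated 18-20 h at 37 °C; growth read as A600. MIC is the lowest concentration giving 100% growth inhibition.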

[2] = system: Acinetobacter junii; assay: Antibacterial activity against […] Acinetobacter junii RT-4 after 18 to 20 hrs by microbroth dilution method; type: functional; outline: as §1
[3] = system: Enterococcus faecalis; assay: Antibacterial activity against Enterococcus faecalis ATCC 29212 after 18 to 20 hrs by microbroth dilution method; type: functional; outline: as §1
[4] = system: Escherichia coli; assay: Antibacterial activity against Escherichia coli ATCC 25922 after 18 to 20 hrs by microbroth dilution method; type: functional; outline: as §1
[5] = system: Escherichia coli; assay: Antibacterial activity against Escherichia coli D21 after 18 to 20 hrs by microbroth dilution method; type: functional; outline: as §1
[6] = system: Pseudomonas syringae; assay: Antibacterial activity against Pseudomonas syringae pv tobaci after 18 to 20 hrs by microbroth dilution method; type: functional; outline: as §1
[7] = system: Pseudomonas aeruginosa; assay: Antibacterial activity against Pseudomonas aeruginosa ATCC 15692 after 18 to 20 hrs by microbroth dilution method; type: functional; outline: as §1
[8] = system: Pseudomonas aeruginosa; assay: Antibacterial activity against Pseudomonas aeruginosa ATCC 27853 after 18 to 20 hrs by microbroth dilution method; type: functional; outline: as §1
[9] = system: Yersinia pseudotuberculosis; assay: Antibacterial activity against Yersinia pseudotuberculosis YPIII after 18 to 20 hrs by microbroth dilution method; type: functional
Outline: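 Broth microdilution adapted from CLSI. Mid-log bacteria at 2 × 10^6 CFU/mL in Mueller-Hinton broth were mixed 1:1 with MH broth containing peptide in serial 2-fold dilutions (peptide in 20% ethanol), 0.75-48 μM. Plates were incubated 18-20 h at 37 °C and growth was read as A600. MIC is the concentration giving 100% growth inhibition.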

[10] = system: Priestia megaterium; assay: Antibacterial activity against Bacillus megaterium Bm11 after 18 to 20 hrs by microbroth dilution method; type: functional; outline: as §1
[11] = system: Staphylococcus aureus; assay: Antibacterial activity against Staphylococcus aureus ATCC 25923 after 18 to 20 hrs by microbroth dilution method; type: functional; outline: as §1
[12] = system: Staphylococcus aureus; assay: Antibacterial activity against Staphylococcus aureus Cowan I after 18 to 20 hrs by microbroth dilution method; type: functional; outline: as §1
[13] = system: Staphylococcus capitis; assay: Antibacterial activity against Staphylococcus capitis after 18 to 20 hrs by microbroth dilution method; type: functional; outline: as §1
[14] = system: Staphylococcus epidermidis; assay: Antibacterial activity against Staphylococcus epidermidis ATCC 12228 after 18 to 20 hrs by microbroth dilution method; type: functional; outline: as §1
[15] = system: Streptococcus pyogenes; assay: Antibacterial activity against Streptococcus pyogenes ATCC 21547 after 18 to 20 hrs by microbroth dilution method; type: functional; outline: as §1
[16] = system: Candida albicans; assay: Antifungal activity against Candida albicans ATCC 10231 after 18 to 20 hrs by microbroth dilution method; type: functional
Outline: (§2)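 Yeasts tested by adapted CLSI microbroth dilution in Winge medium. Peptide given in serial 2-fold dilutions (0.75-48 μM, made in 20% ethanol). Incubation 18-20 h at 30 °C, read at A600. MIC taken as the concentration giving complete (100%) growth inhibition.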

[17] = system: Schizosaccharomyces pombe; assay: Antifungal activity against Schizosaccharomyces pombe after 18 to 20 hrs by microbroth dilution method; type: functional; outline: as §2
[18] = system: Saccharomyces cerevisiae; assay: Antifungal activity against Saccharomyces cerevisiae after 18 to 20 hrs by microbroth dilution method; type: functional; outline: as §2
[19] = Toxicity in human erythrocytes assessed as hemolysis at 24 uM after 40 mins; type: cell-based, Erythrocyte; conditions: read-out: Activity
Outline: (§3)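 Human red blood cells suspended in 0.9% (w/v) NaCl and incubated 40 min at 37 °C with gentle mixing with serial 2-fold peptide dilutions (peptide predissolved in 20% ethanol). Spun 5 min at 900g; supernatant read at 415 nm. Cells lysed in distilled water set the 100% lysis reference.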

[20] = Toxicity in human erythrocytes assessed as hemolysis at 12 uM after 40 mins; type: cell-based, Erythrocyte; conditions: read-out: Activity; outline: as §3
[21] = Toxicity in human erythrocytes assessed as hemolysis at 6 uM after 40 mins; type: cell-based, Erythrocyte; conditions: read-out: Activity; outline: as §3
[22] = Toxicity in human erythrocytes assessed as hemolysis at 3 uM after 40 mins; type: cell-based, Erythrocyte; conditions: read-out: Activity; outline: as §3
[23] = Toxicity in human erythrocytes assessed as hemolysis at 1.5 uM after 40 mins; type: cell-based, Erythrocyte; conditions: read-out: Activity; outline: as §3

`CC[C@H](C)[C@H](NC(=O)[C@H](CCCNC(=N)N)NC(=O)CNC(=O)[C@H](CC(C)C)NC(=O)[C@H](Cc1ccccc1)NC(=O)[C@H](CCCNC(=N)N)NC(=O)[C@H](CO)NC(=O)[C@H](Cc1ccccc1)NC(=O)[C@H](Cc1c[nH]c2ccccc12)NC(=O)[C@H](CCCNC(=N)N)NC(=O)[C@@H](NC(=O)[C@@H](N)Cc1ccccc1)C(C)C)C(=O)N[C@@H](CC(C)C)C(N)=O` (H-FVRWFSRFLGRIL-NH2) showed an MIC [1] of 6 µM (≈ 10.2 µg/mL), an MIC [2] of 12 µM (≈ 20.4 µg/mL) and an MIC [3] of 24 µM (≈ 40.7 µg/mL). The MIC [4] was 48 µM (≈ 81.4 µg/mL), the MIC [5] was 24 µM (≈ 40.7 µg/mL) and the MIC [6] was 6 µM (≈ 10.2 µg/mL). The MIC [7] was 24 µM (≈ 40.7 µg/mL), the MIC [8] was 24 µM (≈ 40.7 µg/mL) and the MIC [9] was 6 µM (≈ 10.2 µg/mL). For the same compound, the MIC [10] was 3 µM (≈ 5.09 µg/mL), the MIC [11] was 6 µM (≈ 10.2 µg/mL) and the MIC [12] was 6 µM (≈ 10.2 µg/mL). The MIC [13] was 6 µM (≈ 10.2 µg/mL), the MIC [14] was 6 µM (≈ 10.2 µg/mL) and the MIC [15] was 3 µM (≈ 5.09 µg/mL). It also gave an MIC [16] of 24 µM (≈ 40.7 µg/mL), an MIC [17] of 12 µM (≈ 20.4 µg/mL) and an MIC [18] of 24 µM (≈ 40.7 µg/mL). It also gave a hemolysis at 40 min, 24 µM [19] of 100%, a hemolysis at 40 min, 12 µM [20] of 92% and a hemolysis at 40 min, 6 µM [21] of 43%. For the same compound, the hemolysis at 40 min, 3 µM [22] was 14% and the hemolysis at 40 min, 1.5 µM [23] was 6%.
Work on `CC[C@@H](C)[C@@H](NC(=O)[C@@H](CCCNC(=N)N)NC(=O)CNC(=O)[C@@H](CC(C)C)NC(=O)[C@@H](Cc1ccccc1)NC(=O)[C@@H](CCCCN)NC(=O)[C@@H](CO)NC(=O)[C@@H](Cc1ccccc1)NC(=O)[C@@H](Cc1c[nH]c2ccccc12)NC(=O)[C@@H](CCC(N)=O)NC(=O)[C@H](NC(=O)[C@H](N)Cc1ccccc1)C(C)C)C(=O)N[C@H](CC(C)C)C(N)=O` [listing 1 of 2 here] yielded a hemolysis at 40 min, 24 µM [19] of 90%, a hemolysis at 40 min, 12 µM [20] of 88% and a hemolysis at 40 min, 6 µM [21] of 46%. The hemolysis at 40 min, 3 µM [22] was 13% and the hemolysis at 40 min, 1.5 µM [23] was 5%.
Work on `CC(C)C[C@H](NC(=O)[C@H](Cc1c[nH]c2ccccc12)NC(=O)[C@H](CCCNC(=N)N)NC(=O)CNC(=O)[C@H](CC(C)C)NC(=O)[C@H](CC(C)C)NC(=O)[C@H](CCCCN)NC(=O)[C@H](CO)NC(=O)[C@H](CC(C)C)NC(=O)[C@H](Cc1c[nH]c2ccccc12)NC(=O)[C@H](CCC(N)=O)NC(=O)[C@H](CC(C)C)NC(=O)[C@@H](N)CC(C)C)C(N)=O` (H-LLQWLSKLLGRWL-NH2) yielded an MIC [1] of 6 µM (≈ 9.75 µg/mL), an MIC [2] of 6 µM (≈ 9.75 µg/mL) and an MIC [3] of 12 µM (≈ 19.5 µg/mL). The MIC [4] was > 48 µM, the MIC [5] was > 48 µM and the MIC [6] was 12 µM (≈ 19.5 µg/mL). The MIC [7] was > 48 µM, the MIC [8] was > 48 µM and the MIC [9] was 6 µM (≈ 9.75 µg/mL). The MIC [10] was 3 µM (≈ 4.88 µg/mL), the MIC [11] was 6 µM (≈ 9.75 µg/mL) and the MIC [12] was 6 µM (≈ 9.75 µg/mL). The MIC [13] was 6 µM (≈ 9.75 µg/mL), the MIC [14] was 3 µM (≈ 4.88 µg/mL) and the MIC [15] was 6 µM (≈ 9.75 µg/mL). The MIC [16] was 12 µM (≈ 19.5 µg/mL), the MIC [17] was 6 µM (≈ 9.75 µg/mL) and the MIC [18] was 12 µM (≈ 19.5 µg/mL). For the same compound, the hemolysis at 40 min, 24 µM [19] was 100%, the hemolysis at 40 min, 12 µM [20] was 100% and the hemolysis at 40 min, 6 µM [21] was 78%. It also gave a hemolysis at 40 min, 3 µM [22] of 13% and a hemolysis at 40 min, 1.5 µM [23] of 8%.
With `CC[C@@H](C)[C@@H](NC(=O)[C@@H](CCCNC(=N)N)NC(=O)CNC(=O)[C@@H](CC(C)C)NC(=O)[C@@H](Cc1ccccc1)NC(=O)[C@@H](CCCCN)NC(=O)[C@@H](CO)NC(=O)[C@@H](Cc1ccccc1)NC(=O)[C@@H](Cc1c[nH]c2ccccc12)NC(=O)[C@@H](CCC(N)=O)NC(=O)[C@H](NC(=O)[C@H](N)Cc1ccccc1)C(C)C)C(=O)N[C@H](CC(C)C)C(N)=O` [listing 2 of 2 here] the MIC [1] was 6 µM (≈ 9.84 µg/mL), the MIC [2] was 6 µM (≈ 9.84 µg/mL) and the MIC [3] was 3 µM (≈ 4.92 µg/mL). It also gave an MIC [4] of 12 µM (≈ 19.7 µg/mL), an MIC [5] of 12 µM (≈ 19.7 µg/mL) and an MIC [6] of 6 µM (≈ 9.84 µg/mL). The MIC [7] was 48 µM (≈ 78.7 µg/mL), the MIC [8] was > 48 µM and the MIC [9] was 3 µM (≈ 4.92 µg/mL). The MIC [10] was 1.5 µM (≈ 2.46 µg/mL), the MIC [11] was 3 µM (≈ 4.92 µg/mL) and the MIC [12] was 3 µM (≈ 4.92 µg/mL). The MIC [13] was 3 µM (≈ 4.92 µg/mL), the MIC [14] was 3 µM (≈ 4.92 µg/mL) and the MIC [15] was 6 µM (≈ 9.84 µg/mL). It also gave an MIC [16] of 6 µM (≈ 9.84 µg/mL), an MIC [17] of 6 µM (≈ 9.84 µg/mL) and an MIC [18] of 6 µM (≈ 9.84 µg/mL).
